Assay results: the EternaBench riboswitch data

Key:
MS2 coat protein [1] = test: apparent Kd, MS2 coat protein; higher = weaker binding; RNA-MaP array; tryptophan 2.4 mM where present
Method in brief: (§1)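 SNAP-549-labelled MS2 coat protein, doubled from 0.7 or 1.5 nM to 3 µM, was titrated over designs transcribed by stalled E. coli RNA polymerase on Illumina sequencing-chip clusters. Titrations were run without and then with constant ligand in 100 mM Tris-HCl pH 7.5, 80 mM KCl, 4 mM MgCl2, BSA, DTT, yeast tRNA and Tween-20. The apparent Kd is the median of filtered per-cluster fits to green signal normalised to red-channel RNA signal and control-cluster median Fmax.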

MS2 coat protein [2] = test: apparent Kd, MS2 coat protein; higher = weaker binding; RNA-MaP array; theophylline 2 mM where present
Method in brief: as §1

[3] = designed as: OFF switch for tryptophan, no ligand
[4] = ligand present: tryptophan, designed as: OFF switch for tryptophan
[5] = designed as: ON switch for tryptophan, no ligand
[6] = ligand present: tryptophan, designed as: ON switch for tryptophan
[7] = designed as: OFF switch for theophylline, no ligand
[8] = ligand present: theophylline, designed as: OFF switch for theophylline
[9] = designed as: ON switch for theophylline, no ligand
[10] = ligand present: theophylline, designed as: ON switch for theophylline

ACCUGCGUUUGUUUCUUUCUGACGCAGGUUCGAGGACCGGUACGGCCGCCACUCGGACAUGAGGAUCACCCAUGUUUGACAUGGG
apparent Kd (MS2 coat protein [1]; [3]): 57.3 nM
apparent Kd (MS2 coat protein [1]; [4]): 17.3 nM

AGCCACUCGAGUGAUCCUCACGAGUGGCUACGAGGACCGGUACGGCCGCCACUCGAAUUAACAUGAGGAUCACCCAUGUAAUCUC
apparent Kd (MS2 coat protein [1]; [5]): 102 nM
apparent Kd (MS2 coat protein [1]; [6]): 45.9 nM

CGCGCGACAUGAGGAUCACCCAUGUUCCCUCGAGGACCGGUACGGCCGCCACUCGAGGACAUGAGCAUCAGCCAUGUACCGGUCA
apparent Kd (MS2 coat protein [1]; [5]): 51.6 nM
apparent Kd (MS2 coat protein [1]; [6]): 131 nM

UUAAUUAUUGAAUCGUAUUGGUAUUAAGAACGAGGACCGGUACGGCCGCCACUCGUGAUAUACAUGAGGAUCACCCAUGUUAGCA
apparent Kd (MS2 coat protein [1]; [5]): 14.8 nM
apparent Kd (MS2 coat protein [1]; [6]): 14 nM

AGCCACUCGAACAUGGGUGACGAGUGGCAACGAGGACCGGUACGGCCGCCACUCGAAUAAACAUGAGGAUCACCCAUGUACAAAU
apparent Kd (MS2 coat protein [1]; [5]): 292 nM
apparent Kd (MS2 coat protein [1]; [6]): 214 nM

UCGUUGAAGUCGGCCGCCACUGAACUCAUGUUCAACAUGAGGAUCACCCAUGUACCUUAUUUUAACAGGACCGGGACUUUGACGA
apparent Kd (MS2 coat protein [1]; [3]): 167 nM
apparent Kd (MS2 coat protein [1]; [4]): 156 nM

AGAAUAUAGUCGGCCGCCACUCUACAUACAUGAGGAUCACCCAUGUUUACAUAGUGAAUAUACAUGAGGACCGGGACAUAGGCAU
apparent Kd (MS2 coat protein [1]; [5]): 21.8 nM
apparent Kd (MS2 coat protein [1]; [6]): 13.4 nM

GUUAUUAGAAAACUAAUAACAGUGGGUGAACGAGGACCGGUACGGCCGCCACUCGGACAUGAGGAUCACCCAUGUCCAUGUGAAA
apparent Kd (MS2 coat protein [1]; [3]): 15.4 nM
apparent Kd (MS2 coat protein [1]; [4]): 32.7 nM

GCUGCAGCUACGGCCGCCACUGUUACGUGAGACAUGAGGAUCACCCAUGUUGAUGUUUUACGGUAUAGGACCGGGUAGUUGUAGU
apparent Kd (MS2 coat protein [1]; [3]): 9.7 nM
apparent Kd (MS2 coat protein [1]; [4]): 13.4 nM

GGUGGACUUUCGGCCGCCACUGAGAGAGUCGUGUGAACAUGAGGAUCACCCAUGUAAUAUAUAUACAGGACCGGGAGGGUUGUCC
apparent Kd (MS2 coat protein [1]; [3]): 15.9 nM
apparent Kd (MS2 coat protein [1]; [4]): 15.9 nM

CCUAUGCAGUCGGCCGCCACUGAAAACAGCCUCAAAAUAAAUAUAACAUGAGGAUCACCCAUGUACAGGACCGGGACUGUAUAGG
apparent Kd (MS2 coat protein [1]; [3]): 147 nM
apparent Kd (MS2 coat protein [1]; [4]): 79.6 nM

GAUAUACGUGCGGCCGCCACUGAGUGGCGGGCGUGUCGAGUUACAUGAGGAUCACCCAUGUCACUCAGGACCGGGCACGGAAUUU
apparent Kd (MS2 coat protein [1]; [3]): 9.98 nM
apparent Kd (MS2 coat protein [1]; [4]): 11.4 nM

AGAGUCUAGUCGGCCGCCACUCAUGUCCAAAGGACAUGAGGAUCACCCAUGUACCAAUGGUACAUGAGGACCGGGACUGGACUCA
apparent Kd (MS2 coat protein [1]; [5]): 27.7 nM
apparent Kd (MS2 coat protein [1]; [6]): 8.33 nM

GGCAAAAGGUCGGCCGCCACUGUAGGAUGUGUUCUUUCACAUGAGGAUCACCCAUGUUGUUAUUAUAGGACCGGGAUUUUAGGAC
apparent Kd (MS2 coat protein [1]; [3]): 21.8 nM
apparent Kd (MS2 coat protein [1]; [4]): 21.1 nM

CCUCAAUAGACGGCCGCCACUGAAACAUGAGGAUACAUGAGGAUCACCCAUGUGGGUGUGUUACGCAGGACCGGGUCAAGACCCG
apparent Kd (MS2 coat protein [1]; [5]): 207 nM
apparent Kd (MS2 coat protein [1]; [6]): 336 nM

UAACAUGAGGAUCACCCAUGUUUAGAAGAACGAGGACCGGUACGGCCGCCACUCGAAAAGUGGAAGAAAAGAGGGAUAGAAUGAU
apparent Kd (MS2 coat protein [1]; [5]): 12.2 nM
apparent Kd (MS2 coat protein [1]; [6]): 12.6 nM

AGAGUCUAGUCGGCCGCCACUCAUGUCCAAUGGACAUGAGGAUCACCCAUGUACCAAAGGUACAUGAGGACCGGGACUGGACUCA
apparent Kd (MS2 coat protein [1]; [5]): 47.7 nM
apparent Kd (MS2 coat protein [1]; [6]): 7.57 nM

CACGAAAGAUCGGCCGCCACUAUUUGAUGUGUUCUUUCACAUGAGGAUCACCCAUGUUCUUAUUUUAGGACCGGGAUUGAGCGUG
apparent Kd (MS2 coat protein [1]; [3]): 94.8 nM
apparent Kd (MS2 coat protein [1]; [4]): 69.3 nM

GCAUCCUAGUCGGCCGCCACUGGUAUGAACACCUUCACCCGUGUGCACAUGAGGAUCACCCAUGUUAGGACCGGGACUAGGAUGC
apparent Kd (MS2 coat protein [1]; [5]): 9.03 nM
apparent Kd (MS2 coat protein [1]; [6]): 9.3 nM

AGCACUGUGACGGCCGCCACUAUAUUAGGGUGGUCAGGUUCAUAAAUACAUGAGGAUCACCCAUGUAGGACCGGGUCUCAGUGCA
apparent Kd (MS2 coat protein [1]; [3]): 9.48 nM
apparent Kd (MS2 coat protein [1]; [4]): 9.88 nM

GGCUAUACUACGGCCGCCACUGAACAUGAGGAUCACCCAUGUAAUGUUCAGAUUUUUUUUUUUUACAGGACCGGGUAGAAUUGCC
apparent Kd (MS2 coat protein [1]; [5]): 195 nM
apparent Kd (MS2 coat protein [1]; [6]): 104 nM

CGAAUAUAGACGGCCGCCACUCUACAAACAUGAGGAUCACCCAUGUUCACAUAGUGGAAACACAUGAGGACCGGGUCAUAGGCUU
apparent Kd (MS2 coat protein [1]; [5]): 22.6 nM
apparent Kd (MS2 coat protein [1]; [6]): 17.1 nM

AGAGUCUAGUCGGCCGCCACUCAUGUCCAAUGGACAUGAGGAUCACCCAUGUACCGAAGGUACAUGAGGACCGGGACUGGACUCA
apparent Kd (MS2 coat protein [1]; [5]): 153 nM
apparent Kd (MS2 coat protein [1]; [6]): 11.7 nM

AACAUGAGGAUCACCCAUGUGUCCUCGAAACGAGGACCGGUACGGCCGCCACUCGGCGUAUGUUGACGAAAAGUCAGCAUACGCA
apparent Kd (MS2 coat protein [1]; [3]): 192 nM
apparent Kd (MS2 coat protein [1]; [4]): 737 nM

UAAACUACACAUGAGGAUCACCCAUGUGGCCGAGGACCGGUACGGCCGCCACUCGUGUGUUAAUAAUAGAACUGCAAGGUUCUGU
apparent Kd (MS2 coat protein [1]; [5]): 183 nM
apparent Kd (MS2 coat protein [1]; [6]): 75.2 nM

AAUACCGGAUCGGCCGCCACUGGUUGGCCCUGUGUACAUGAGGAUCACCCAUGUCCAUCCCAGACCAGGACCGGGAUCUUUGUGU
apparent Kd (MS2 coat protein [1]; [5]): 15.8 nM
apparent Kd (MS2 coat protein [1]; [6]): 10.4 nM

CGCACAUGAGGAUCACCCAUGUGAGGGCGUCGAGGACCGGUACGGCCGCCACUCGCAGGACAUGAGGAUCACCCAUGUGCCGCCG
apparent Kd (MS2 coat protein [1]; [5]): 116 nM
apparent Kd (MS2 coat protein [1]; [6]): 57.2 nM

AGCACUGUGACGGCCGCCACUACAUAACAUGGGUGGUCAGGUUCAUUACAUGAGGAUCACCCAUGUAGGACCGGGUCUCAGUGCA
apparent Kd (MS2 coat protein [1]; [3]): 10.1 nM
apparent Kd (MS2 coat protein [1]; [4]): 8.35 nM

GAGGGUGAAUCUCUGGUCCGUUUGACGGAUACCAGCGAGAGGUAUCGCCCUUGGCAGCCGACGACAUGAGGAUCACCCAUGUUAA
apparent Kd (MS2 coat protein [2]; [7]): 17.9 nM
apparent Kd (MS2 coat protein [2]; [8]): 109 nM

ACGACGCAUAGUGAUACCAGUAGAACAUGAGGAUCACCCAUGUCUGUGGCGCACCACCUCUGCCCUUGGCAGCACUAUGCGUCAG
apparent Kd (MS2 coat protein [2]; [9]): 13.4 nM
apparent Kd (MS2 coat protein [2]; [10]): 12.8 nM

CUAUAAGUACCGGUCCUCAGAUCCUCAUGACGAGGACCGGUACGGCCGCCACUCGAAACAUGAGGAUCACCCAUGUAAUAAUAUU
apparent Kd (MS2 coat protein [1]; [3]): 20.2 nM
apparent Kd (MS2 coat protein [1]; [4]): 19.3 nM

CACGAAAGAUCGGCCGCCACUCAUGUUUCUUACAUGAGGAUCACCCAUGUAUUUUCUUUCUUUUAGAGGACCGGGAUUGAGCGUG
apparent Kd (MS2 coat protein [1]; [5]): 155 nM
apparent Kd (MS2 coat protein [1]; [6]): 29.8 nM

UAAUAAGUACCGGUCCUCAGAUCCUCAUGACGAGGACCGGUACGGCCGCCACUCGAAACAUGAGGAUCACCCAUGUAAUAAUAAC
apparent Kd (MS2 coat protein [1]; [3]): 27.4 nM
apparent Kd (MS2 coat protein [1]; [4]): 19.4 nM

AGCCUAUUACAUGAGGAUCACCCAUGUGAUACCAGUCAGGAAACUGACCCUUGGCAGCGCAUGAGGAUCACCCAUGCGCUAGGCA
apparent Kd (MS2 coat protein [2]; [7]): 10.1 nM
apparent Kd (MS2 coat protein [2]; [8]): 10.2 nM

CAUGGGUGGUAUCACCCAUCCAUAGGUGAUACCAGCAUCGAAAGAUGCCCUUGGCAGCACCAACAUGAGGAUCACCCAUGUAAUA
apparent Kd (MS2 coat protein [2]; [9]): 264 nM
apparent Kd (MS2 coat protein [2]; [10]): 202 nM

CCUAUGCAGUCGGCCGCCACUGAACAUGAGGAUCACCCAUGUAAUUAAAAUUAAGGUCCUAAAAUCAGGACCGGGACUGUAUAGG
apparent Kd (MS2 coat protein [1]; [3]): 38.5 nM
apparent Kd (MS2 coat protein [1]; [4]): 237 nM

GGGUGGUAGGCGGCCGCCACUGAUUUUCAUUCCUGGAUGACAUGAGGAUCACCCAUGUUUACGGGCAGGACCGGGCCUGCUGUGG
apparent Kd (MS2 coat protein [1]; [5]): 57.3 nM
apparent Kd (MS2 coat protein [1]; [6]): 46.5 nM

GAUGAACUAUAUGAUACCAGACAACAUGAGGAUCACCCAUGUGAAUGUCGUCCUCUGCCUGUCCCUUGGCAGCGUAUAGUUUAUC
apparent Kd (MS2 coat protein [2]; [7]): 29.6 nM
apparent Kd (MS2 coat protein [2]; [8]): 177 nM

GCACCAGGUACGGAUACCAGCUAUAGGCCCAAUGGGCGACAUGAGGAUCACCCAUGUAAUGGCCCUUGGCAGCUGUACCUGGUGC
apparent Kd (MS2 coat protein [2]; [9]): 88.3 nM
apparent Kd (MS2 coat protein [2]; [10]): 13.7 nM

UUUACAUGAGGAUCACCCAUGUGCCAUGAUACCAGACAUGAAAAUGUCCCUUGGCAGCAUGAGUGAUUCAUCCGAAAGGAUGUUU
apparent Kd (MS2 coat protein [2]; [9]): 121 nM
apparent Kd (MS2 coat protein [2]; [10]): 673 nM

UAAUGCAGGUCGGCCGCCACUACACACAUGAGGAUCACCCAUGUAGUUACUGGGUGAAGUGGCAGUAGGACCGGGACCUGCAUAC
apparent Kd (MS2 coat protein [1]; [5]): 372 nM
apparent Kd (MS2 coat protein [1]; [6]): 470 nM

ACAUGAGGAUCACCCAUGUAAUGGCACGAUACCAGCUGAUCCCGUGGCCCUUGGCAGCGUCCGGUGUGGUCCGCCGGGUUGGACG
apparent Kd (MS2 coat protein [2]; [9]): 23.1 nM
apparent Kd (MS2 coat protein [2]; [10]): 35 nM
